Measurements as given in ChEMBL document CHEMBL1129945, “New 2-piperazinylbenzimidazole derivatives as 5-HT3 antagonists. Synthesis and pharmacological evaluation” (J Med Chem, 1997).

Assays:
[1] = molecular target: 5-hydroxytryptamine receptor 4 (Cavia porcellus, UniProt O70528); test: In vitro by displacement of [3H]GR-113808 from 5-hydroxytryptamine 4 receptor on guinea pig striatal membrane; design: species or system Striatum
Procedure, shortened: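 Striatal membranes from male Dunkin-Hartley guinea pigs (350-400 g) in 50 mM Hepes pH 7.4, 800-900 µg protein. Nonspecific binding with 10 µM 5-HT. Incubation 30 min at 25 °C, then filtration and scintillation counting. Triplicate, 10-12 concentrations, two experiments. IC50 and Ki calculated.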

[2] = molecular target: 5-hydroxytryptamine receptor 2A (Rattus norvegicus, UniProt P14842); test: Binding affinity was evaluated in vitro by displacement of [3H]ketanserin from 5-hydroxytryptamine 2A receptor on rat cortical membrane
Procedure, shortened: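 Prefrontal cortex membranes from adult male Wistar rats (220-280 g), final dilution 1:60 wt/vol in 50 mM Tris-HCl. Displacer added in Tris-HCl with 10% ethanol. [3H]ketanserin at 0.8 nM final. Nonspecific binding with 1 µM methysergide. Triplicate competition, 10-12 displacer concentrations, two separate experiments. Filtration and scintillation counting. IC50 and Ki calculated.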

[3] = molecular target: T1, 5-hydroxytryptamine receptor 1A (Rattus norvegicus, UniProt P19327); test: In vitro by displacement of [3H]8-OH-DPAT from 5-hydroxytryptamine 1A receptor on rat cortical membrane
T1 sequence (P19327 whole entry): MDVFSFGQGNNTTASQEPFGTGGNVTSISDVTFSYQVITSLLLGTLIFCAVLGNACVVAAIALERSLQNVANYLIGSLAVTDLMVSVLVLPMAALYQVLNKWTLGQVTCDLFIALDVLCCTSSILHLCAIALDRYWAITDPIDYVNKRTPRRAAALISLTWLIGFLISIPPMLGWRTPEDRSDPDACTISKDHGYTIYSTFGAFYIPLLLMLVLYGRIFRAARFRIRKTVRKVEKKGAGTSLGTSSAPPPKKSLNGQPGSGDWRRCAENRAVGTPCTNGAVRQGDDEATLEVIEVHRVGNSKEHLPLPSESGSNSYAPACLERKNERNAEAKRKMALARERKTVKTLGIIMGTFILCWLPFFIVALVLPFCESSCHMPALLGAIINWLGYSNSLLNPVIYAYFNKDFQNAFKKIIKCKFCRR
Procedure, shortened: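 Cerebral cortex membranes from adult male Wistar rats (220-280 g) in 50 mM Tris-HCl with 4 mM CaCl2, 0.1% ascorbate and 10 µM pargyline. [3H]8-OH-DPAT at 1.5 nM final. Nonspecific binding with 10 µM 5-HT. Incubation 30 min at 37 °C. Triplicate, 10-12 concentrations, two experiments. IC50 and Ki calculated.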

Rattus norvegicus = test: In vivo effective dose against Bezold-Jarisch reflex evoked by 5-HT in urethane-anesthetized rats; assay type: functional
Procedure, shortened: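 Bradycardia induced by iv bolus of 5-HT 30 µg/kg. Antagonist or saline given iv (1 mL/kg) after recovery, and 5-HT challenge repeated 5 min later. Heart rate taken from the carotid pressure signal. ED50 in µg/kg iv by linear regression from 3-5 doses, 4-5 rats per dose.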

[4] = molecular target: T2, Serotonin 3 (5-HT3) receptor (Rattus norvegicus, UniProt P35563+Q9JJ16); test: In vitro by displacement of [3H]LY-278584 from 5-hydroxytryptamine 3 receptor on rat entorhinal cortex
T2 sequence (P35563 whole entry): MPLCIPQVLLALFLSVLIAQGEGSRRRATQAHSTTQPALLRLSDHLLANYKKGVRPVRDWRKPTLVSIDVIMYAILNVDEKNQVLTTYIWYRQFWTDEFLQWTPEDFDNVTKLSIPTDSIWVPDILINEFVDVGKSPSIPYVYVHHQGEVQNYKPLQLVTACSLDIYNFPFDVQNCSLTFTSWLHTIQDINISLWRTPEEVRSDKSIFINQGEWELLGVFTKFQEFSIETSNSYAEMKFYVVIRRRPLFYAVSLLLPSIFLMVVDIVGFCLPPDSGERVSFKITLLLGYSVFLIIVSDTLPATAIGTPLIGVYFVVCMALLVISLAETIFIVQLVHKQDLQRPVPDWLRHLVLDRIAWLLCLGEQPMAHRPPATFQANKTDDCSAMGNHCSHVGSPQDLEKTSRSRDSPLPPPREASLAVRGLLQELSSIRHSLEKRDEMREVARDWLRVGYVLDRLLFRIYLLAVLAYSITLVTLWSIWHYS
T2 sequence (Q9JJ16 whole entry): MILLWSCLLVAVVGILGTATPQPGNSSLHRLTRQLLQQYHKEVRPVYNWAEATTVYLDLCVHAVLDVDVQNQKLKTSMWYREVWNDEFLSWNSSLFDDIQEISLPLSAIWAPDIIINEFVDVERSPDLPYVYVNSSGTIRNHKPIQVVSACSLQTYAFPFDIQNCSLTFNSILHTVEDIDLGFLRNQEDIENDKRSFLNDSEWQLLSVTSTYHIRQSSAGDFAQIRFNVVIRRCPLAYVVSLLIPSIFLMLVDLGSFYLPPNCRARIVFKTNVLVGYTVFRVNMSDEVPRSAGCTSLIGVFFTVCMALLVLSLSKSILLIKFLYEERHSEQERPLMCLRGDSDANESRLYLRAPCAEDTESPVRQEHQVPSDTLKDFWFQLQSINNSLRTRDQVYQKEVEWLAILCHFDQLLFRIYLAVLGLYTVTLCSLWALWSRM
Procedure, shortened: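 Entorhinal cortex membranes from male Wistar rats (220-280 g), 500-600 µg protein, in 50 mM Tris-HCl with 5 mM CaCl2, 0.1% ascorbate and 10 µM pargyline. Nonspecific binding with 10 µM 5-HT. Incubation 30 min at 25 °C. Triplicate, 10-12 concentrations, two experiments. IC50 and Ki calculated.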

D(2) dopamine receptor = D(2) dopamine receptor (Rattus norvegicus, UniProt P61169); test: In vitro by displacement of [3H]raclopride from Dopamine receptor D2 on rat striatal membrane; design: species or system Striatum
D(2) dopamine receptor, sequence (P61169 whole entry): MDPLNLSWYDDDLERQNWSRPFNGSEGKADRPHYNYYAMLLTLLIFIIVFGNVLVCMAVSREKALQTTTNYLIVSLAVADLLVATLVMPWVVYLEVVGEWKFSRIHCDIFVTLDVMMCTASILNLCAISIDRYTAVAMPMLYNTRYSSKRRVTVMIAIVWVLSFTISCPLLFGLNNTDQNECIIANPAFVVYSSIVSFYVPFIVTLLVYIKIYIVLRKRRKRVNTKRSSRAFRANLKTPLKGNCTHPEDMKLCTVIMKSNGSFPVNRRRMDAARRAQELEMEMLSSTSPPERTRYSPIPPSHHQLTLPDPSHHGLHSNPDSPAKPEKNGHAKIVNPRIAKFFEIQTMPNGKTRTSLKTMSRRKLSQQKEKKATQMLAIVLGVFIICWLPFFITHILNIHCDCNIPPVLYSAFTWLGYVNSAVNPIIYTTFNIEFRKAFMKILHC

5-hydroxytryptamine receptor 2A, sequence (P14842 whole entry): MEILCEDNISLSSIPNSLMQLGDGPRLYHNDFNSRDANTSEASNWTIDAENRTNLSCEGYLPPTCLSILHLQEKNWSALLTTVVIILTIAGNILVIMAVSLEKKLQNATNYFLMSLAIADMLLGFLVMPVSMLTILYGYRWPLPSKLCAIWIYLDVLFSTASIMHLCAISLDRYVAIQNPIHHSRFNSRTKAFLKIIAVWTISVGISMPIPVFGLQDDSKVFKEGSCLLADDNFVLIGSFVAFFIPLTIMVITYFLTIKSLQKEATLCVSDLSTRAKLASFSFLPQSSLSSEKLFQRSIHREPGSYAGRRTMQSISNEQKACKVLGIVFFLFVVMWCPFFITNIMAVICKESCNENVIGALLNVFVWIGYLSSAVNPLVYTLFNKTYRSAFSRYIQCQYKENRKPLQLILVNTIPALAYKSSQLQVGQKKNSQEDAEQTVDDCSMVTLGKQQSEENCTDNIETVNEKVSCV
5-hydroxytryptamine receptor 4, sequence (O70528 whole entry): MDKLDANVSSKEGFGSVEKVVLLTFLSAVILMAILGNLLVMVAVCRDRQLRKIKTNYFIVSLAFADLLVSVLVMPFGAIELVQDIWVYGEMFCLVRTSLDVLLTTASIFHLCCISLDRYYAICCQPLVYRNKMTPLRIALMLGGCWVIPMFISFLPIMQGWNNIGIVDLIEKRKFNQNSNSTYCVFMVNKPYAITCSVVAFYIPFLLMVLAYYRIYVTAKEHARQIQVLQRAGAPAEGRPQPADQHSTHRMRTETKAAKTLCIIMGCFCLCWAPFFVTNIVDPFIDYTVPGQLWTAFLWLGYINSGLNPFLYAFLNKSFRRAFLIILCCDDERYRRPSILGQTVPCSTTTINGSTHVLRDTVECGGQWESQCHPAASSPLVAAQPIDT

| Ki [2] [nM] | Ki [3] [nM] | SMILES | Ki [1] [nM] | ED50 (Rattus norvegicus) [µg/kg] | Ki [4] [nM] | Ki (D(2) dopamine receptor) [nM] |
| --- | --- | --- | --- | --- | --- | --- |
| > 1000 | > 1000 | Cc1ccc2c(c1)nc(N1CCNCC1)n2Cc1ccccc1 |  |  |  |  |
| > 1000 | > 1000 | Oc1ccc2c(c1)nc(N1CCNCC1)n2Cc1ccccc1 |  |  |  |  |
| > 1000 | > 1000 | COc1ccc2c(c1)nc(N1CCNCC1)n2Cc1ccccc1 |  |  |  |  |
| > 1000 | > 1000 | Fc1ccc2c(c1)nc(N1CCNCC1)n2Cc1ccccc1 |  |  |  |  |
| > 1000 | > 1000 | COc1ccc2nc(N3CCNCC3)n(Cc3ccccc3)c2c1 |  |  |  |  |

Further lines, the molecule ahead of its results:

| SMILES | Ki [2] [nM] | Ki [3] [nM] | Ki [1] [nM] | ED50 (Rattus norvegicus) [µg/kg] | Ki [4] [nM] | Ki (D(2) dopamine receptor) [nM] |
| --- | --- | --- | --- | --- | --- | --- |
| O=C(OCCN1CCCCC1)c1c[nH]c2ccccc12 |  |  | 1 |  |  |  |
| Clc1ccc2c(c1)nc(N1CCNCC1)n2Cc1ccccc1 | > 1000 | > 1000 |  |  |  |  |
| COc1cccc2nc(N3CCNCC3)n(Cc3ccccc3)c12 | > 1000 | > 1000 |  |  |  |  |
| Oc1ccc2nc(N3CCNCC3)n(Cc3ccccc3)c2c1 | > 1000 | > 1000 |  |  |  |  |
| c1ccc2c(c1)nc(N1CCNCC1)n2C1CC1 | > 1000 | > 1000 |  |  |  |  |
| CCCn1c(N2CCNCC2)nc2ccccc21 | > 1000 | > 1000 |  |  |  |  |
| Cn1c(N2CCNCC2)nc2ccccc21 | > 1000 | > 1000 | > 1000 | 5.3 | 50.1 | > 1000 |
| COc1cccc2c1nc(N1CCNCC1)n2Cc1ccccc1 | > 1000 | > 1000 |  |  |  |  |
| Clc1cc2nc(N3CCNCC3)n(Cc3ccccc3)c2cc1Cl | > 1000 | > 1000 |  |  |  |  |
| CCn1c(N2CCNCC2)nc2ccccc21 | > 1000 | > 1000 |  |  |  |  |
| Cc1cc2nc(N3CCNCC3)n(Cc3ccccc3)c2cc1C | > 1000 | > 1000 |  |  |  |  |
| c1ccc(Cn2c(N3CCNCC3)nc3ccccc32)cc1 [LERISETRON] | > 1000 | > 1000 |  | 2 |  |  |
| CN1[C@@H]2CC[C@H]1C[C@@H](OC(=O)c1c[nH]c3ccccc13)C2 [TROPISETRON] |  |  |  | 1.7 | 1.58 |  |
